Values after ≈ are worked out from the molar mass of the structure shown.
Columns and labels:
[1] = system: Human immunodeficiency virus 1; assay: Antiviral activity against HIV1 harboring reverse transcriptase K103N mutant infected in primary MT4 cells assessed as inhibition of virus-induced cytopathogenicity after 4 days by MTS assay; type: functional, organism-based; conditions: Human immunodeficiency virus 1, MT4, 96 h
[2] = system: Human immunodeficiency virus 1; assay: Antiviral activity against HIV1 harboring reverse transcriptase Y181C mutant infected in primary MT4 cells assessed as inhibition of virus-induced cytopathogenicity after 4 days by MTS assay; type: functional, organism-based; conditions: Human immunodeficiency virus 1, MT4, 96 h
[3] = Antiviral activity against HIV1 BH10 harboring wild type reverse transcriptase infected in primary MT4 cells assessed as inhibition of virus-induced cytopathogenicity after 4 days by MTS assay; type: functional, cell-based, Human immunodeficiency virus type 1 BH10; conditions: Human immunodeficiency virus 1, MT4, 96 h
[4] = system: Human immunodeficiency virus 1; assay: Antiviral activity against HIV1 harboring reverse transcriptase Y181C/K103N double mutant infected in primary MT4 cells assessed as inhibition of virus-induced cytopathogenicity after 4 days by MTS assay; type: functional, organism-based; conditions: Human immunodeficiency virus 1, MT4, 96 h
[5] = Aqueous solubility of the compound at pH 7; type: physicochemical; conditions: aqueous medium
[6] = system: Human immunodeficiency virus 1; assay: Antiviral activity against HIV1 harboring reverse transcriptase Y181C mutant infected in secondary MT4 cells assessed as inhibition of virus-induced cytopathogenicity after 4 days by MTS assay; type: functional, organism-based; conditions: Human immunodeficiency virus 1, MT4, 96 h
[7] = system: Human immunodeficiency virus 1; assay: Antiviral activity against HIV1 harboring reverse transcriptase K103N mutant infected in secondary MT4 cells assessed as inhibition of virus-induced cytopathogenicity after 4 days by MTS assay; type: functional, organism-based; conditions: Human immunodeficiency virus 1, MT4, 96 h
[8] = Antiviral activity against HIV1 BH10 harboring wild type reverse transcriptase infected in secondary MT4 cells assessed as inhibition of virus-induced cytopathogenicity after 4 days by MTS assay; type: functional, cell-based, Human immunodeficiency virus type 1 BH10; conditions: Human immunodeficiency virus 1, MT4, 96 h
[9] = system: Human immunodeficiency virus 1; assay: Antiviral activity against HIV1 harboring reverse transcriptase Y181C/K103N double mutant infected in secondary MT4 cells assessed as inhibition of virus-induced cytopathogenicity after 4 days by MTS assay; type: functional, organism-based; conditions: Human immunodeficiency virus 1, MT4, 96 h
[10] = Oral bioavailability in fed cynomolgus monkey at 5 mg/kg after 0.083 to 24 hrs by LC-MS/MS method; type: ADME, organism-based, Macaca fascicularis; conditions: in vivo
In short: (§1)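 Fed beagle dogs and fed male cynomolgus monkeys were dosed at 1 mg/kg IV or 5 mg/kg PO in 10% dimethylacetamide/10% ethanol/80% PEG400. Femoral-vein blood was drawn predose and at 0.083–24 h into lithium-heparin tubes. Plasma was stored at -70 °C and parent drug was measured by LC-MS/MS. Values are mean parameters (n=3 or 2).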

[11] = Half life in fed cynomolgus monkey at 1 mg/kg, iv by LC-MS/MS method; type: ADME, organism-based, Macaca fascicularis; conditions: in vivo; in short: as §1
[12] = Half life in dog hepatocytes; type: ADME, cell-based, Canis lupus familiaris, Hepatocyte
In short: (§2)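 Metabolic stability was measured in hepatocytes as the half-life (min) of parent compound depletion. Values come from independent experiments using hepatocytes from 5 to 7 donors.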

[13] = Half life in rat hepatocytes; type: ADME, cell-based, Hepatocyte; in short: as §2
[14] = Half life in fasted Sprague-Dawley rat at 10 mg/kg, po by LC-MS/MS method; type: ADME, organism-based; conditions: in vivo
In short: (§3)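 Fasted Sprague Dawley rats received 10 mg/kg orally in 10% dimethylacetamide/10% ethanol/80% PEG400. Plasma was stored at -70 °C until LC-MS/MS quantitation. Values are mean parameters (n=3 or 2).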

[15] = Clearance in fed beagle dog at 1 mg/kg, iv after 0.083 to 24 hrs by LC-MS/MS method; type: ADME, organism-based, Canis lupus familiaris; conditions: in vivo; in short: as §1
[16] = Half life in fed beagle dog at 5 mg/kg, po by LC-MS/MS method; type: ADME, organism-based, Canis lupus familiaris; conditions: in vivo; in short: as §1
[17] = Clearance in fasted Sprague-Dawley rat at 2 mg/kg, iv after 0.083 to 24 hrs by LC-MS/MS method; type: ADME, organism-based; conditions: in vivo
[18] = Half life in fed beagle dog at 1 mg/kg, iv by LC-MS/MS method; type: ADME, organism-based, Canis lupus familiaris; conditions: in vivo; in short: as §1
[19] = Cmax in fed cynomolgus monkey at 5 mg/kg, po after 0.083 to 24 hrs by LC-MS/MS method; type: ADME, organism-based, Macaca fascicularis; parameters: dose 5 mg/kg, route oral; conditions: in vivo; in short: as §1
[20] = system: Human immunodeficiency virus 1; assay: Potency index, ratio of EFV EC50 to compound EC50 for HIV1 harboring reverse transcriptase Y181C/K103N double mutant; type: functional
[21] = Cmax in fed beagle dog at 1 mg/kg, iv after 0.083 to 24 hrs by LC-MS/MS method; type: ADME, organism-based, Canis lupus familiaris; parameters: dose 1 mg/kg, route intravenous; conditions: in vivo; in short: as §1
[22] = Half life in fed cynomolgus monkey at 5 mg/kg, po by LC-MS/MS method; type: ADME, organism-based, Macaca fascicularis; conditions: in vivo; in short: as §1
[23] = Cmax in fed beagle dog at 5 mg/kg, po after 0.083 to 24 hrs by LC-MS/MS method; type: ADME, organism-based, Canis lupus familiaris; parameters: dose 5 mg/kg, route oral; conditions: in vivo; in short: as §1
[24] = Cmax in fasted Sprague-Dawley rat at 10 mg/kg, po after 0.083 to 24 hrs by LC-MS/MS method; type: ADME, organism-based; parameters: dose 10 mg/kg, route oral; conditions: in vivo; in short: as §3
[25] = Cmax in fed cynomolgus monkey at 1 mg/kg, iv after 0.083 to 24 hrs by LC-MS/MS method; type: ADME, organism-based, Macaca fascicularis; parameters: dose 1 mg/kg, route intravenous; conditions: in vivo; in short: as §1
[26] = system: Human immunodeficiency virus 1; assay: Potency index, ratio of EFV EC50 to compound EC50 for HIV1 harboring reverse transcriptase K103N mutant; type: functional
[27] = Half life in monkey hepatocytes; type: ADME, cell-based, Macaca mulatta, Hepatocyte; conditions: rhesus monkey; in short: as §2
[28] = Oral bioavailability in fed beagle dog at 5 mg/kg after 0.083 to 24 hrs by LC-MS/MS method; type: ADME, organism-based, Canis lupus familiaris; conditions: in vivo; in short: as §1
[29] = Tmax in fed cynomolgus monkey at 5 mg/kg, po by LC-MS/MS method; type: ADME, organism-based, Macaca fascicularis; conditions: in vivo; in short: as §1
[30] = Clearance in fed cynomolgus monkey at 1 mg/kg, iv after 0.083 to 24 hrs by LC-MS/MS method; type: ADME, organism-based, Macaca fascicularis; conditions: in vivo; in short: as §1
[31] = Half life in fasted Sprague-Dawley rat at 2 mg/kg, iv by LC-MS/MS method; type: ADME, organism-based; conditions: in vivo
[32] = Cmax in fasted Sprague-Dawley rat at 2 mg/kg, iv after 0.083 to 24 hrs by LC-MS/MS method; type: ADME, organism-based; parameters: dose 2 mg/kg, route intravenous; conditions: in vivo

Compound `COP(=O)(c1cc(C)cc(CCC#N)c1)c1c(C(N)=O)[nH]c2ccc(Cl)cc12` (stereo unspecified) has an EC50 [1] of 3.5 nM, an EC50 [2] of 0.7 nM and an EC50 [3] of 0.7 nM. The EC50 [4] was 28.5 nM.

In the case of `COP(=O)(c1cncc(/C=C/C#N)c1)c1c(C(N)=O)[nH]c2ccc(Cl)cc12` (stereo unspecified), the EC50 [1] is reported as 9.5 nM, the EC50 [2] is reported as 2.5 nM and the EC50 [3] is reported as 1 nM. It also gave an EC50 [4] of 192 nM.

For `COP(=O)(c1cc(C)cc(C)c1)c1c(C(N)=O)[nH]c2ccc(Cl)cc12` (stereo unspecified), the EC50 [1] was 4 nM, the EC50 [2] was 15 nM and the EC50 [3] was 1 nM. For the same compound, the EC50 [4] was 238 nM and the solubility [5] was 0.9 µM (≈ 0.339 µg/mL).

Work on `COP(=O)(c1cccc(/C=C/C#N)c1)c1c(C(N)=O)[nH]c2ccc(Cl)cc12` (stereo unspecified) yielded an EC50 [6] of 3.2 nM, an EC50 [7] of 1.8 nM and an EC50 [8] of 3.4 nM. The EC50 [9] was 49.5 nM.

Work on `O=C1Nc2ccc(Cl)cc2[C@@](C#CC2CC2)(C(F)(F)F)O1` [EFAVIRENZ] yielded an EC50 [1] of 37 nM, an EC50 [2] of 1.8 nM and an EC50 [3] of 0.7 nM. It also gave an EC50 [4] of 58 nM and a solubility [5] of less than 0.5 µM.

`COP(=O)(c1cc(C)cc(/C=C/C#N)c1)c1c(C(N)=O)[nH]c2ccc(Cl)cc12` (single isomer, unassigned; form 1) [FOSDEVIRINE] showed a bioavailability [10] of 42%, a half-life [11] of 2 h and an EC50 [1] of 2.8 nM. The half-life [12] was 0.35 h, the half-life [13] was 0.283 h and the half-life [14] was 5.9 h. It also gave an EC50 [2] of 1.3 nM, a clearance [15] of 30.5 mL/min/kg and a half-life [16] of 2.4 h. The clearance [17] was 1.18 mL/min/kg, the EC50 [3] was 1 nM and the half-life [18] was 3.9 h. For the same compound, the Cmax [19] was 945 ng/mL, the “Ratio EC50” value [20] was 4 and the Cmax [21] was 290 ng/mL. It also gave a half-life [22] of 3.1 h, a Cmax [23] of 18 ng/mL and a Cmax [24] of 25 ng/mL. For the same compound, the Cmax [25] was 1460 ng/mL, the “Ratio EC50” value [26] was 30 and the half-life [27] was 0.867 h. The EC50 [4] was 11 nM, the bioavailability [28] was 4% and the solubility [5] was 20 µM (≈ 8.28 µg/mL). For the same compound, the Tmax [29] was 3 h, the clearance [30] was 5.5 mL/min/kg and the half-life [31] was 0.2 h. For the same compound, the Cmax [32] was 88 ng/mL.

`COP(=O)(c1cc(Cl)cc(Cl)c1)c1c(C(N)=O)[nH]c2ccc(Cl)cc12` (stereo unspecified) showed an EC50 [1] of 19.9 nM, an EC50 [2] of 1.7 nM and an EC50 [3] of 0.3 nM. For the same compound, the EC50 [4] was 248 nM.

In the case of `COP(=O)(c1cccc2ccccc12)c1c(C(N)=O)[nH]c2ccc(Cl)cc12` (stereo unspecified), the EC50 [1] is reported as 727 nM, the EC50 [2] is reported as 357 nM and the EC50 [3] is reported as 17.5 nM. It also gave an EC50 [4] greater than 1000 nM.

`COP(=O)(c1cccs1)c1c(C(N)=O)[nH]c2ccc(Cl)cc12` (stereo unspecified) gave an EC50 [1] of 8.6 nM, an EC50 [2] of 3.4 nM and an EC50 [3] of 0.3 nM. For the same compound, the EC50 [4] was greater than 1000 nM.

Compound `COP(=O)(c1cc(C)cc(Cl)c1)c1c(C(N)=O)[nH]c2ccc(Cl)cc12` (stereo unspecified) has an EC50 [1] of 18.8 nM, an EC50 [2] of 5.6 nM and an EC50 [3] of 1.1 nM. For the same compound, the EC50 [4] was 114 nM.

For `COP(=O)(c1cc(C)cc(F)c1)c1c(C(N)=O)[nH]c2ccc(Cl)cc12` (stereo unspecified), the EC50 [1] was 0.5 nM, the EC50 [2] was 3.4 nM and the EC50 [3] was 0.2 nM. It also gave an EC50 [4] of 69 nM and a solubility [5] of 1.7 µM (≈ 0.647 µg/mL).

— ChEMBL document CHEMBL3779828, “Discovery of the Aryl-phospho-indole IDX899, a Highly Potent Anti-HIV Non-nucleoside Reverse Transcriptase Inhibitor” (J Med Chem, 2016)
